Assays:
Rattus norvegicus [1] = experiment: Antiallergic activity in iv dosed Sprague-Dawley rat assessed as inhibition of egg albumin-induced passive cutaneous anaphylaxis after 15 to 25 mins relative to disodium cromoglycate
Rattus norvegicus [2] = experiment: Antiallergic activity in iv dosed Sprague-Dawley rat assessed as inhibition of egg albumin-induced passive cutaneous anaphylaxis after 15 to 25 mins relative to disodium cromoglycate; format: functional
Method in brief: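 Reaginic antiserum from rats immunized with 1.25 mg egg albumin sc plus H. pertussis vaccine ip, bled 11 days later. Recipient rats sensitized intradermally with two antiserum dilutions in 0.1 mL saline. Challenged 24 h later iv with 1.0 mL buffered saline (pH 7.2) holding 1.0 mg albumin, 0.5% Evans blue and test compound. Usually three doses (fivefold increments), ≥5 rats per group.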

CC(C)[S+]([O-])c1ccc2oc3ccc(C(=O)O)cc3c(=O)c2c1 (stereo not given)
RPCA relative potency (Rattus norvegicus [1]): 4

CS(=O)(=O)c1ccc2oc3ccc(C(=O)O)cc3c(=O)c2c1
RPCA relative potency (Rattus norvegicus [1]): 7

CCCCOc1cc([S+](C)[O-])cc2c(=O)c3cc(C(=O)O)ccc3oc12 (stereo not given)
RPCA relative potency (Rattus norvegicus [1]): 260
fold change (FC) (Rattus norvegicus [2]): 260

CC(=O)c1ccc2oc3ccc(C(=O)O)cc3c(=O)c2c1
RPCA relative potency (Rattus norvegicus [1]): 6

CCC(=O)c1ccc2oc3ccc(C(=O)O)cc3c(=O)c2c1
RPCA relative potency (Rattus norvegicus [1]): 2

CC(C)C(=O)c1ccc2oc3ccc(C(=O)O)cc3c(=O)c2c1
RPCA relative potency (Rattus norvegicus [1]): 3

O=C(O)c1ccc2oc3ccc(C(=O)C4CC4)cc3c(=O)c2c1
RPCA relative potency (Rattus norvegicus [1]): 3

O=C(O)c1ccc2oc3ccc(C(=O)C4CCCC4)cc3c(=O)c2c1
RPCA relative potency (Rattus norvegicus [1]): 2

CSc1ccc2oc3ccc(C(=O)O)cc3c(=O)c2c1
RPCA relative potency (Rattus norvegicus [1]): 5

CC(C)Sc1ccc2oc3ccc(C(=O)O)cc3c(=O)c2c1
RPCA relative potency (Rattus norvegicus [1]): 2

COc1cc(OC)c2oc3ccc(C(=O)O)cc3c(=O)c2c1
RPCA relative potency (Rattus norvegicus [1]): 6

COc1cc2oc3ccc(C(=O)O)cc3c(=O)c2cc1OC
RPCA relative potency (Rattus norvegicus [1]): 2

COc1cc(OC)c2c(=O)c3cc(C(=O)O)ccc3oc2c1
RPCA relative potency (Rattus norvegicus [1]): 0.1

Cc1cc(C)c2oc3ccc(C(=O)O)cc3c(=O)c2c1
RPCA relative potency (Rattus norvegicus [1]): 1

Cc1cc2oc3ccc(C(=O)O)cc3c(=O)c2cc1C
RPCA relative potency (Rattus norvegicus [1]): 0.2

Cc1ccc2oc3ccc(C(=O)O)cc3c(=O)c2c1C
RPCA relative potency (Rattus norvegicus [1]): 0.2

CCOc1cc([S+](C)[O-])cc2c(=O)c3cc(C(=O)O)ccc3oc12 (stereo not given)
RPCA relative potency (Rattus norvegicus [1]): 80

CCCOc1cc([S+](C)[O-])cc2c(=O)c3cc(C(=O)O)ccc3oc12 (stereo not given)
RPCA relative potency (Rattus norvegicus [1]): 50

CC(C)Oc1cc([S+](C)[O-])cc2c(=O)c3cc(C(=O)O)ccc3oc12 (stereo not given)
RPCA relative potency (Rattus norvegicus [1]): 190

CCCCCOc1cc([S+](C)[O-])cc2c(=O)c3cc(C(=O)O)ccc3oc12 (stereo not given)
RPCA relative potency (Rattus norvegicus [1]): 90

CC(C)CCOc1cc([S+](C)[O-])cc2c(=O)c3cc(C(=O)O)ccc3oc12 (stereo not given)
RPCA relative potency (Rattus norvegicus [1]): 100

C[S+]([O-])c1cc(OC2CCCC2)c2oc3ccc(C(=O)O)cc3c(=O)c2c1 (stereo not given)
RPCA relative potency (Rattus norvegicus [1]): 100

CCCCCCCCOc1cc([S+](C)[O-])cc2c(=O)c3cc(C(=O)O)ccc3oc12 (stereo not given)
RPCA relative potency (Rattus norvegicus [1]): 35

C[S+]([O-])c1ccc2oc3ccc(C(=O)O)cc3c(=O)c2c1 (stereo not given) [TIXANOX]
RPCA relative potency (Rattus norvegicus [1]): 25

Source: ChEMBL document CHEMBL3244024, “Synthesis and antiallergic activity of some mono- and disubstituted xanthone-2-carboxylic acids” (1978)
